According to ChEMBL document CHEMBL5634162, “Cyclohexylalanine-Containing α-Helical Amphipathic Peptide Targets Cardiolipin, Rescuing Mitochondrial Dysfunction in Kidney Injury” (J Med Chem, 2024):
The source made the active and inactive calls. No cut-off for these calls is given here. Where a SMILES comes first, the peptide text is derived from it. Bridges are numbered along the chain shown (N, C = ends). Roman numbers before positions name the chains, in order. [ ]: non-standard residue; d: D form. The star is where a group is joined. 5TAMRA = CN(C)c1ccc2c(c1)Oc1cc(N(C)C)ccc1C21OC(=O)c2cc(C(=O)*)ccc21; Cha = N[C@@H](CC1CCCCC1)C(=O)O

Tests used:
Mus musculus [1] = experiment: Protection against […] C57BL/6 mouse model assessed as reduction in tubular damage at 1 mg/kg, ip administered thrice a week prior to induction of bilateral ischemia-reperfusion injury measured after 6 days by IHC analysis; type: functional, organism-based; conditions: time 6.0 day
HeLa [2] = experiment: Cytoprotective activity against CCCP-induced cell death in human HeLa cells assessed as increase in cell survival measured for 4 hrs by fluorescence based analysis; type: functional
HeLa [3] = experiment: Reversal of H2O2-induced mitochondrial damage in human HeLa cells assessed as formation of long cristae at 50 to 100 nM preincubated for 2 hrs followed by H2O2 addition for 2 hrs by TEM analysis; type: functional, cell-based; conditions: dose 50-100 nM, time 4.0 hrs
Procedure, shortened: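 HeLa cells were pretreated with 50 or 100 nM peptide for 2 h, then exposed to 0.5 mM H2O2 for 2 h. They were fixed in Karnovsky's fixative (pH 7.2), postfixed in osmium, embedded in Spurr's resin and stained with uranyl acetate/lead citrate for TEM. Cristae longer than 0.5 μm were counted from at least 50 mitochondrial images.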

Mus musculus [4] = experiment: Protection against colistin-induced nephrotoxicity in C57BL/6 mouse model assessed as reduction in tubular casts at 1 mg/kg, ip administered once every other day measured after 7 days by […] analysis; type: functional, organism-based; conditions: time 7.0 day
Procedure, shortened: (§1)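 Seven-week-old male C57BL/6 mice got colistin 20 mg/kg SC daily for 7 days plus peptide 1 mg/kg intraperitoneally every other day; groups of n = 5 (control, colistin, colistin + peptide). Kidneys were taken at day 7. Cytochrome C was detected by immunohistochemistry (citrate antigen retrieval, HRP-polymer detection, hematoxylin counterstain). Sections were also stained with PAS and Masson's trichrome to score histologic damage and fibrosis.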

Mus musculus [5] = experiment: Protection against […] C57BL/6 mouse model assessed as decrease in serum creatinine level at 1 mg/kg, ip measured after 23 hrs; type: functional, organism-based
Mus musculus [6] = experiment: Protection against colistin-induced nephrotoxicity in C57BL/6 mouse model assessed as reduction in renal fibrosis at 1 mg/kg, ip administered once every other day measured after 7 days by […] analysis; type: functional, organism-based; conditions: time 7.0 day; procedure, shortened: as §1
Mus musculus [7] = experiment: Protection against […] C57BL/6 mouse model assessed as increase in SOD-1 level at 1 mg/kg, ip administered thrice a week prior to induction of bilateral ischemia-reperfusion injury measured after 6 days by IHC analysis; type: functional, organism-based; conditions: time 6.0 day
Mitochondria = experiment: Inhibition of CCCP -induced mitochondrial ROS generation in human HeLa cells incubated for 190 mins followed by CCCP addition measured after 90 mins by MitoSOX probe based analysis; type: functional; conditions: dose 5-20 nM
Procedure, shortened: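 HeLa cells seeded, stained 24 h later with MitoSOX 5 μM for 10 min, washed, HBSS, read on plate reader at 37 °C (Ex/Em 510/580 nm).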

Epithelial cell [8] = experiment: Induction of H2O2-reduced ATP production in human tubular epithelial cells at 10 to 20 nM incubated for 3 hrs followed by H2O2 measured after 1 hr by fluorescene based analysis; type: functional; conditions: dose 10-20 nM, time 4.0 hrs
Mus musculus [9] = experiment: Protection against […] C57BL/6 mouse model assessed as decrease in NGAL level at 1 mg/kg, ip administered thrice a week prior to induction of bilateral ischemia-reperfusion injury measured after 6 days by IHC analysis; type: functional, organism-based; conditions: time 6.0 day
[10] = Drug uptake in CCCP-damaged mitochondria of human HeLa cells at 100 nM by MitoTracker probe based assay; type: ADME; conditions: 16 min, 0.1 µM, TDE = time-dependent effect
Procedure, shortened: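 HeLa cells given TAMRA-labelled peptide 100 nM for 3 h with MitoTracker staining; mitochondria damaged with 20 μM CCCP (30 min) or by CCCP during time-lapse confocal imaging. Red/green Pearson r calculated.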

Mus musculus [11] = experiment: Protection against […] C57BL/6 mouse model assessed as increase in IL-10 mRNA level at 1 mg/kg, ip administered thrice a week prior to induction of bilateral ischemia-reperfusion injury measured after 6 days by qPCR analysis; type: functional, organism-based; conditions: time 6.0 day
Epithelial cell [12] = experiment: Reversal of H2O2-induced mitochondrial dysfunction in human tubular epithelial cells assessed as increase in glycolytic PER level measured for 40 to 60 mins by Seahorse assay; type: functional, cell-based; conditions: dose 10-50 nM, time 40-60 min
Procedure, shortened: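 hTECs were exposed to H2O2 with peptide at 10 or 50 nM (n = 6 per group), then run on a Seahorse XFe96. OCR was read after sequential 2 μM oligomycin, 1 μM FCCP, and 0.5 μM rotenone/antimycin A. ECAR was read after 10 mM glucose, 1 μM oligomycin and 50 mM 2-DG. Glycolytic proton efflux rate was taken as glycoATP production rate.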

Mus musculus [13] = experiment: Protection against […] C57BL/6 mouse model assessed as decrease in serum BUN level at 1 mg/kg, ip measured after 23 hrs; type: functional, organism-based
[14] = Drug localization in CCCP-damaged mitochondria of human HeLa cells at 100 nM incubated for 3 hrs by NAO probe based assay; type: ADME; conditions: 0.1 µM
Procedure, shortened: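 HeLa cells given TAMRA-labelled peptide 100 nM for 3 h and cardiolipin stained with NAO (100 nM, 1 h), with or without 20 μM CCCP for 30 min; LysoTracker 50 nM. Confocal images, Pearson r from five independent images (63×) per condition.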

HeLa [15] = experiment: Induction of H2O2-reduced mitochondrial membrane potential in human HeLa cells incubated for 3 hrs followed by H2O2 addition for 1 hr by fluorescence based analysis; type: functional, cell-based; conditions: dose 10-30 nM, time 4.0 hrs
Procedure, shortened: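 HeLa cells given peptide 3 h then 1 mM H2O2 for 1 h; TMRE 600 nM for 15 min, washed, fluorescence read in HBSS at 37 °C (Ex/Em 525/575 nm).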

Mus musculus [16] = experiment: Protection against […] C57BL/6 mouse model assessed as increase in SOD-1 mRNA level at 1 mg/kg, ip administered thrice a week prior to induction of bilateral ischemia-reperfusion injury measured after 6 days by qPCR analysis; type: functional, organism-based; conditions: time 6.0 day
[17] = Drug localization in lysosomes of human HeLa cells expressing endosome markers at 100 nM incubated for 3 hrs by LysoTracker probe based analysis; type: ADME, subcellular, Lysosome; conditions: 0.1 µM
Procedure, shortened: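 HeLa cells expressing early-endosome GFP marker (16 h) given TAMRA-labelled peptide 100 nM for 3 h plus LysoTracker 50 nM; confocal imaging with Pearson correlation.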

[18] = Drug localization in mitochondria of human tubular epithelial cells upto 100 nM by MitoTracker probe based assay; type: ADME; conditions: epithelial cell, 0.1 µM

In the case of `CC(=O)N[C@@H](CC1CCCCC1)C(=O)N[C@H]1CSSC[C@@H](C(=O)N[C@@H](CCCNC(=N)N)C(N)=O)NC(=O)[C@H](CC2CCCCC2)NC(=O)[C@H](CCCNC(=N)N)NC(=O)[C@H](CCCNC(=N)N)NC(=O)[C@H](CC2CCCCC2)NC(=O)[C@H](CC(C)C)NC(=O)[C@H](CCCNC(=N)N)NC(=O)[C@@H](NC(=O)[C@H](CC2CCCCC2)NC(=O)c2ccc3c(c2)C(=O)OC32c3ccc(N(C)C)cc3Oc3cc(N(C)C)ccc32)CSSC[C@@H](C(=O)N[C@@H](CCCNC(=N)N)C(N)=O)NC(=O)[C@H](CC2CCCCC2)NC(=O)[C@H](CCCNC(=N)N)NC(=O)[C@H](CCCNC(=N)N)NC(=O)[C@H](CC2CCCCC2)NC(=O)[C@H](CC(C)C)NC(=O)[C@H](CCCNC(=N)N)NC1=O` (I: Ac-[Cha]CRL[Cha]RR[Cha]CR-NH2 / II: 5TAMRA-[Cha]CRL[Cha]RR[Cha]CR-NH2; disulfide I:2-II:9, I:9-II:2), the Activity (Mus musculus [1]) is reported as “Active”, the Activity (HeLa [2]) is reported as “Active” and the Activity (HeLa [3]) is reported as “Active”. For the same compound, the Activity (Mus musculus [4]) was “Active”, the Activity (Mus musculus [5]) was “Active” and the Activity (Mus musculus [6]) was “Active”. The Activity (Mus musculus [7]) was “Active”, the inhibition (Mitochondria) was “Dose-Dependent Effect” and the Activity (Epithelial cell [8]) was “Active”. For the same compound, the Activity (Mus musculus [9]) was “Active”, the Drug uptake [10] was “Tde” and the Activity (Mus musculus [11]) was “Active”. For the same compound, the Activity (Epithelial cell [12]) was “Dose-Dependent Effect”, the Activity (Mus musculus [13]) was “Active” and the Drug uptake [14] was “Active”. For the same compound, the Activity (HeLa [15]) was “Dose-Dependent Effect”, the Activity (Mus musculus [16]) was “Active” and the Drug uptake [17] was “Active”. The Drug uptake [18] was “Active”.
